Calls of active or inactive are those of the source. The rule behind the calls is not given here.
How the values were obtained:
[1] = molecular target: T1, Cytochrome P450 3A4 (Homo sapiens, UniProt P08684); assay: Time dependent inhibition of CYP3A4 in human liver microsomes using testosterone as substrate by LC-MS-MS analysis relative to control; type: ADME, Microsome
How it was run: (§1)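 CYP3A4 metabolism of testosterone was measured after 0 or 30 min preincubation of enzyme with test article at the indicated concentration. Activity lost via preincubation, relative to the zero-minute control with the same inhibitor, was the end point. 6β-OH testosterone was detected by LC-MS/MS with cortisone as internal standard.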

[2] = molecular target: T2, CYP3A4 (Homo sapiens, UniProt P08684); assay: Inhibition of CYP3A4 in human liver microsomes using testosterone as substrate at 10 uM by LC-MS-MS analysis relative to control; type: ADME, Microsome; settings: probe testosterone
[3] = molecular target: T2, CYP3A4; assay: Time dependent inhibition of CYP3A4 in human liver microsomes using testosterone as substrate at 10 uM preincubated for 30 mins by LC-MS-MS analysis relative to control; type: ADME, Microsome; settings: probe testosterone, read-out: TDI; how it was run: as §1
[4] = molecular target: Vascular endothelial growth factor receptor 3 (Homo sapiens) (UniProt P35916); assay: Inhibition of FLT4 (unknown origin) relative to control; settings: concentration not given here
How it was run: (§2)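 Kinase selectivity was assessed at a 10 μM or 0.1 μM test concentration, as footnoted per entry.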

[5] = molecular target: T3, Tyrosine-protein kinase Mer (Homo sapiens) (UniProt Q12866); assay: Inhibition of MER (unknown origin) relative to control; settings: concentration not given here; how it was run: as §2
T3 sequence (whole entry): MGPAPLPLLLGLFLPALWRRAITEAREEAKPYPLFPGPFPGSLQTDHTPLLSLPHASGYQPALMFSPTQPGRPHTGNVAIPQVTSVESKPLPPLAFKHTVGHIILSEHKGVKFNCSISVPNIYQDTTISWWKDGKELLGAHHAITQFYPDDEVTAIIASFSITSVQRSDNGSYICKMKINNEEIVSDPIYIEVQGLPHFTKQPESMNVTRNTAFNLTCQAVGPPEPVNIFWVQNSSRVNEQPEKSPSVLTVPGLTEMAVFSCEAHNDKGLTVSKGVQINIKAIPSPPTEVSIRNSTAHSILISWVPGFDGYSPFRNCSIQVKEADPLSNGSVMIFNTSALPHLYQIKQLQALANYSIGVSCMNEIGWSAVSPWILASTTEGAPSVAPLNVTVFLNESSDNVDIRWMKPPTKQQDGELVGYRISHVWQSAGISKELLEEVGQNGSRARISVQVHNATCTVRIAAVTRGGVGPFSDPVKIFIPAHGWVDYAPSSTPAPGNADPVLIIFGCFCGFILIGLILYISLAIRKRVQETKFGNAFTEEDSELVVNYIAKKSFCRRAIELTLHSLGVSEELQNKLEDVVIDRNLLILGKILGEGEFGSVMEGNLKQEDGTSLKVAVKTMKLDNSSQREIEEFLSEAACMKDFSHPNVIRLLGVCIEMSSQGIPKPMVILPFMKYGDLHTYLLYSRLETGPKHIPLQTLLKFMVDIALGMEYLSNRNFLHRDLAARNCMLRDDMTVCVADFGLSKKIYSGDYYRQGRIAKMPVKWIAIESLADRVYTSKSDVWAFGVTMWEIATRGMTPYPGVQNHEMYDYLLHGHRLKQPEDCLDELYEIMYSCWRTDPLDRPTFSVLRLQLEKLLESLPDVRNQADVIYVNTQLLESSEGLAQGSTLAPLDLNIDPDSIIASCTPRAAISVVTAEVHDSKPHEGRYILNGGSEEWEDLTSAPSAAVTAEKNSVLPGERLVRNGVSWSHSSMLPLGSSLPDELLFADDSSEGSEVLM

[6] = molecular target: Tyrosine-protein kinase Fes/Fps (Homo sapiens) (UniProt P07332); assay: Inhibition of FES (unknown origin) relative to control; settings: concentration not given here; how it was run: as §2
[7] = molecular target: Fibroblast growth factor receptor 3 (Homo sapiens) (UniProt P22607); assay: Inhibition of FGFR3 (unknown origin) relative to control; settings: concentration not given here; how it was run: as §2
[8] = molecular target: Cytochrome P450 2D6 (Homo sapiens, UniProt P10635); assay: Inhibition of CYP2D6 (unknown origin); type: ADME
[9] = molecular target: T1, Cytochrome P450 3A4; assay: Time dependent inhibition of CYP3A4 in human liver microsomes using testosterone as substrate up to 100 uM by LC-MS-MS analysis; type: ADME, Microsome
How it was run: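 For inactivation kinetics, CYP3A4 testosterone 6β-hydroxylation was quantified by LC-MS/MS as the area ratio of 6β-OH testosterone to the cortisone internal standard. Ki and kinact were obtained by nonlinear regression.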

[10] = molecular target: Cytochrome P450 2C9 (Homo sapiens, UniProt P11712); assay: Inhibition of CYP2C9 (unknown origin); type: ADME
[11] = Oral bioavailability in dog; type: ADME, organism-based, Canis lupus familiaris; settings: in vivo
[12] = Half life in dog; type: ADME, organism-based, Canis lupus familiaris; settings: in vivo
[13] = Plasma clearance in dog; type: ADME, organism-based, Canis lupus familiaris
[14] = Volume of distribution at steady state in dog; type: ADME, organism-based, Canis lupus familiaris; settings: in vivo, read-out: Vdss
[15] = Oral bioavailability in rat; type: ADME, organism-based; settings: in vivo
[16] = Half life in rat; type: ADME, organism-based; settings: in vivo
[17] = Volume of distribution at steady state in rat; type: ADME, organism-based; settings: in vivo, read-out: Vdss
[18] = Plasma clearance in rat; type: ADME, organism-based
[19] = molecular target: T4, Macrophage-stimulating protein receptor (Homo sapiens, UniProt Q04912); assay: Inhibition of RON (unknown origin) by TR-FRET assay
[20] = system: Mus musculus; assay: Toxicity in CD1 nu/nu mouse xenografted with human GLT16 cells assessed as change in body weight relative to control; type: organism-based; settings: in vivo
[21] = system: GTL 16; assay: Antitumor activity against human GTL16 cells expressing c-MET xenografted in CD1 nu/nu mouse assessed as tumor growth inhibition at 100 mg/kg, po qd for 21 days; type: functional, organism-based; design: dose 100 mg/kg
[22] = Antitumor activity against human GTL16 cells expressing c-MET xenografted in CD1 nu/nu mouse assessed as tumor growth inhibition at 100 mg/kg, po bid for 21 days relative to control; type: functional; settings: GTL 16, 504 h, read-out: TGI
How it was run: (§3)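 Mice carrying GTL-16 tumours received the compound orally; tumour growth was compared with the vehicle-treated group by two-way repeated measures ANOVA.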

[23] = Antitumor activity against human GTL16 cells expressing c-MET xenografted in CD1 nu/nu mouse assessed as tumor growth inhibition at 30 mg/kg, po bid for 21 days relative to control; type: functional; settings: GTL 16, 504 h, read-out: TGI; how it was run: as §3
[24] = Antitumor activity against human GTL16 cells expressing c-MET xenografted in CD1 nu/nu mouse assessed as tumor growth inhibition at 10 mg/kg, po bid for 21 days relative to control; type: functional; settings: GTL 16, 504 h, read-out: TGI; how it was run: as §3
[25] = Antitumor activity against human GTL16 cells expressing c-MET xenografted in CD1 nu/nu mouse assessed as tumor growth inhibition at 3 mg/kg, po bid for 21 days relative to control; type: functional; settings: GTL 16, 504 h, read-out: TGI; how it was run: as §3
[26] = system: GTL 16; assay: Antitumor activity against human GTL16 cells expressing c-MET xenografted in po dosed CD1 nu/nu mouse assessed as tumor growth inhibition administered bid for 21 days; type: functional, organism-based; how it was run: as §3
[27] = system: Mus musculus; assay: In vivo inhibition of c-MET phosphorylation at tyrosine Y1349 in human GTL16 cells xenografted in po dosed mouse after 8 hrs by Western blotting analysis; type: functional, organism-based; settings: GTL 16, 8 h
[28] = system: Mus musculus; assay: In vivo inhibition of c-MET phosphorylation at tyrosine Y1349 in human GTL16 cells xenografted in po dosed mouse after 1 hr by Western blotting analysis; type: functional, organism-based; settings: GTL 16, 1 h
How it was run: (§4)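 Mice carrying GTL-16 xenografts received a single oral dose of 10, 30, 100 or 400 mg/kg and were euthanized 1 h after dosing. Phospho-c-Met (Y1349) and total c-Met in the tumours were measured by quantitative Western blotting. Plasma total drug was also measured, and in vivo IC50 was deduced from the relationship between plasma level and tumour pY1349.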

[29] = system: Mus musculus; assay: In vivo inhibition of c-MET phosphorylation at tyrosine Y1349 in human GTL16 cells xenografted in mouse at 100 mg/kg, po after 1 hr by Western blotting analysis; type: functional, organism-based; design: dose 100 mg/kg; how it was run: as §4
[30] = molecular target: T4, Macrophage-stimulating protein receptor; settings: 1 uM
[31] = molecular target: Hepatocyte growth factor receptor (Homo sapiens) (UniProt P08581); settings: 1 uM

In the case of `Cn1cc(-c2cnc3ccc4ccc(CC(=O)NCc5ccccn5)cc4c(=O)c3c2)cn1`, the TDI [1] is reported as less than 10%.
`CNS(=O)(=O)Cc1ccc2ccc3ncc(-c4cnn(C)c4)cc3c(=O)c2c1` gave an inhibition at 10 µM [2] of 0% and an inhibition at 30 min, 10 µM [3] of 35%.
`Cn1cc(-c2cnc3ccc4ccc(CS(=O)(=O)NCc5cccnn5)cc4c(=O)c3c2)cn1` gave an inhibition at 10 µM [2] of 23% and an inhibition at 30 min, 10 µM [3] of 14%.
Compound `Cn1cc(-c2cnc3ccc4ccc(CS(=O)(=O)NCc5cccc[n+]5[O-])cc4c(=O)c3c2)cn1` has an inhibition at 10 µM [2] of 24% and an inhibition at 30 min, 10 µM [3] of 0%.
With `Cn1cc(-c2cnc3ccc4ccc(CS(=O)(=O)N[C@@H]5CCCC[C@@H]5N)cc4c(=O)c3c2)cn1` the inhibition at 10 µM [2] was 27% and the inhibition at 30 min, 10 µM [3] was 20%.
With `Cn1cc(-c2cnc3ccc4ccc(CS(=O)(=O)NCc5cnsc5)cc4c(=O)c3c2)cn1` the inhibition at 10 µM [2] was 67% and the inhibition at 30 min, 10 µM [3] was 13%.
Compound `Cn1cc(-c2cnc3ccc4ccc(CS(=O)(=O)NCC5CCCCN5)cc4c(=O)c3c2)cn1` (centres undefined) has an inhibition at 10 µM [2] of 29% and an inhibition at 30 min, 10 µM [3] of 1%.
With `Cn1cc(-c2cnc3ccc4ccc(CS(=O)(=O)NCc5ccccn5)cc4c(=O)c3c2)cn1` [MK-8033] the inhibition [4] was 60%, the inhibition [5] was 60% and the inhibition [6] was 60%. For the same compound, the inhibition [7] was 60%, the IC50 [8] was 46200 nM and the TDI [9] was “Not Active”. The IC50 [10] was 14700 nM, the inhibition at 10 µM [2] was 31% and the bioavailability [11] was 33%. The half-life [12] was 3.1 h, the clearance [13] was 3.1 mL/min/kg and the Vd [14] was 0.7 L/kg. The bioavailability [15] was 35%, the half-life [16] was 0.8 h and the Vd [17] was 0.4 L/kg. It also gave a clearance [18] of 20 mL/min/kg, an inhibition at 30 min, 10 µM [3] of 16% and an IC50 [19] of 7 nM. For the same compound, the Activity [20] was “Non-toxic”, the TGI [21] was “Active” and the inhibition in vivo at 100 mg/kg [22] was 86%. It also gave an inhibition in vivo at 30 mg/kg [23] of 57%, an inhibition in vivo at 10 mg/kg [24] of 18% and an inhibition in vivo at 3 mg/kg [25] of 22%. For the same compound, the TGI [26] was “Dose-dependent effect”, the IC50 [27] was 1700 nM and the IC50 [28] was 1300 nM. For the same compound, the inhibition [29] was “Active”, the inhibition [30] was greater than 90% and the inhibition [31] was greater than 90%.
Compound `Cn1cc(-c2cnc3ccc4ccc(CS(=O)(=O)NCCc5ccccn5)cc4c(=O)c3c2)cn1` has an inhibition at 10 µM [2] of 14% and an inhibition at 30 min, 10 µM [3] of 9%.
Work on `Cn1cc(-c2cnc3ccc4ccc(CS(=O)(=O)Nc5ccccc5)cc4c(=O)c3c2)cn1` yielded an inhibition at 10 µM [2] of 28% and an inhibition at 30 min, 10 µM [3] of 50%.
In the case of `Cn1cc(-c2cnc3ccc4ccc(CS(=O)(=O)NCC5COCCO5)cc4c(=O)c3c2)cn1` (centres undefined), the inhibition at 10 µM [2] is reported as 0% and the inhibition at 30 min, 10 µM [3] is reported as 35%.

Reference: ChEMBL document CHEMBL2321765 (J Med Chem, 2013)
